Entries after “also recorded” stand apart in the source; their conditions may differ. Read-outs that look alike come from different tables or passages of the source.
Assays:
[1] = cited from earlier work; for elimination half-life: background statement for the sampling period, no reference given
[2] = assay type: in vivo, human; conditions: for Tmax: median (minimum through maximum); for Cmax: n = 22, mean ± SD; for t1/2: mean ± SD
[3] = system: CYP3A; conditions: oral contraceptives that are substrates of CYP3A; cited from earlier work
[4] = system: CYP3A; conditions: cited from earlier work
[5] = cited from earlier work
[6] = system: CYP1A2, CYP2C9, CYP2C19, or CYP2D6; conditions: chronic dosing of upadacitinib 30 mg once daily, healthy volunteers; cited from earlier work
[7] = cited from earlier work; remark: listed apart in the source
[8] = system: CYP2B6; assay: In vivo effect of upadacitinib on CYP2B6; set-up: species or system human
[9] = system: JAK1; conditions: less potent against JAK2, JAK3, and tyrosine kinase; cited from earlier work
[10] = system: CYP2B6 mRNA; conditions: in vitro, at concentrations higher than clinically relevant; cited from earlier work
[11] = system: CYP enzymes (CYP1A2, CYP2B6, CYP2C8, CYP2C9, CYP2C19, CYP2D6, and CYP3A4); conditions: at clinically relevant concentrations, cited from earlier work
[12] = Safety monitoring in the phase 1 study; assay type: in vivo, human; conditions: healthy subjects
Summary of the method: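 Healthy adults aged 18-55 took part in a single-centre, open-label, two-period, single-sequence study with 24-day on-site confinement. Period 1 gave a single oral 150 mg extended-release CYP2B6 probe substrate dose after at least a 10-hour fast. Period 2 repeated that dose on day 12 of 16 days of oral test compound. Throughout, safety checks covered adverse events, physical exams, vital signs, ECG, haematology, chemistry and urinalysis.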

[13] = Study period 2, day 12: upadacitinib 30 mg once daily + bupropion 150 mg
[14] = Period 1, day 1: bupropion 150-mg single dose
[15] = Period 2, day 12: upadacitinib 30 mg once daily + bupropion 150-mg single dose
[16] = Study period 1, day 1: bupropion 150 mg alone
[17] = with upadacitinib relative to bupropion alone
[18] = with upadacitinib 30 mg once daily
[19] = with multiple doses of rifampin (broad CYP inducer)
[20] = with the strong CYP3A inhibitor ketoconazole

CC(NC(C)(C)C)C(=O)c1cccc(Cl)c1 (stereo not shown) [Bupropion, bupropion]
elimination half-life [1]: approximately 20 hours | Tmax [2, 13]: 5.0 (3.0‐8.0) h | AUC(0-inf) ([2]; human, plasma, oral, 150 mg): 859 ng·h/mL | AUC(0-t) ([2]; human, plasma, oral, 150 mg): 869 ± 271 ng·h/mL | Cmax ([2]; human, plasma, oral, 150 mg, Cmax, Study period 1, day 1: bupropion 150 mg alone, plasma): 83.5 ± 26.2 ng/mL

C[C@H]1NC(C)(C)CO[C@]1(O)c1cccc(Cl)c1 [Hydroxybupropion, hydroxybupropion]
elimination half-life [1]: approximately 20 hours | range of variability in hydroxybupropion exposures ([1]; inter- and intrasubject variability): 20% to 50% | Hydroxybupropion-to-bupropion metabolic ratio, AUCinf, central value, reference [2, 14]: 16.9 | Hydroxybupropion-to-bupropion metabolic ratio, AUCt, central value, reference [2, 14]: 16.5 | Hydroxybupropion-to-bupropion metabolic ratio, Cmax, central value, reference [2, 14]: 3.83 | Hydroxybupropion-to-bupropion metabolic ratio, AUCinf, central value, test [2, 15]: 13.2 | Hydroxybupropion-to-bupropion metabolic ratio, AUCt, central value, test [2, 15]: 13.1 | Hydroxybupropion-to-bupropion metabolic ratio, Cmax, central value, test [2, 15]: 3.45 | t1/2 [2, 16]: 25.1 ± 6.8 h | Tmax [2, 16]: 10.0 (5.0‐24.0) h | Cmax ([2]; Study period 1, day 1: bupropion 150 mg alone, plasma): 336 ± 150 ng/mL | t1/2 [2, 13]: 23.9 ± 5.6 h | Tmax [2, 13]: 10.0 (6.0‐24.0) h | Cmax ([2]; Study period 2, day 12: upadacitinib 30 mg once daily + bupropion 150 mg, plasma): 264 ± 121 ng/mL | AUCt ratio of central values, point estimate ([2]; with upadacitinib 30 mg once daily relative to bupropion alone): 0.726 | exposures (AUCinf) lower when administered with upadacitinib ([2]; with upadacitinib 30 mg once daily versus bupropion alone): 28% | Hydroxybupropion-to-bupropion metabolic ratio, AUCinf, ratio of central values, point estimate [2, 17]: 0.780 | Hydroxybupropion-to-bupropion metabolic ratio, AUCt, ratio of central values, point estimate [2, 17]: 0.790 | Hydroxybupropion-to-bupropion metabolic ratio, Cmax, ratio of central values, point estimate [2, 17]: 0.902

C#C[C@]1(O)CC[C@H]2[C@@H]3CCc4cc(O)ccc4[C@H]3CC[C@@]21C [ethinylestradiol]
impact of upadacitinib on exposure [3]: no impact

C#C[C@]1(O)CC[C@H]2[C@@H]3CCC4=CC(=O)CC[C@@H]4[C@H]3CC[C@@]21CC [levonorgestrel]
impact of upadacitinib on exposure [3]: no impact

Cc1ncc2n1-c1ccc(Cl)cc1C(c1ccccc1F)=NC2 [midazolam]
decrease in exposures of midazolam ([4]; chronic dosing of upadacitinib 30 mg once daily, healthy volunteers): 26% | decrease in midazolam AUC [4, 18]: 26% | decrease in midazolam Cmax [4, 18]: 26%

CC[C@@H]1CN(C(=O)NCC(F)(F)F)C[C@@H]1c1cnc2cnc3[nH]ccc3n12 [upadacitinib]
decrease in upadacitinib AUC [5, 19]: ~60% | decrease in upadacitinib Cmax [5, 19]: approximately 50% | increase in upadacitinib AUC [5, 20]: 75% | increase in upadacitinib Cmax [5, 20]: 70% | effects on CYP1A2, CYP2C9, CYP2C19, or CYP2D6 activity [6]: no relevant effects | dose eliminated unchanged in urine [7]: approximately 20% | effect on bupropion exposures (Cmax or AUC) ([8]; bupropion on day 12 of 16-day upadacitinib 30 mg once daily regimen): no relevant effect | effect on pharmacokinetics of substrates metabolized by CYP2B6 ([8]; upadacitinib 30 mg once daily, multiple doses): no relevant effect; also recorded: lack of relevant effect | JAK1 inhibition [9]: potently inhibits | CYP2B6 mRNA expression [10]: increase in CYP2B6 mRNA expression | inhibition or induction of the activity of CYP enzymes [11]: did not inhibit or induce | inhibitor or inducer of drug-metabolizing enzymes, including CYP2B6 ([11]; in vitro): not an inhibitor or inducer | discontinuation because of adverse events ([12]; n = 22): no subject discontinued because of AEs | severity of the majority of treatment-emergent adverse events ([12]; n = 22, upadacitinib 30 mg once daily and bupropion 150 mg): mild in severity

— article PMC7984436 (Clinical Pharmacology in Drug Development, 2020)
